Results reported in PubChem BioAssay.
The source made the active and inactive calls.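 Rule for the calls, unless noted: active = NADPH fluorescence slope more negative than the mean of all samples by about 3 SD, 99.7% confidence; inactive = the rest.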

Columns and labels:
[1] = inhibitors of TNFa-induced NFkB p65 translocation, primary screen, imaging, HUVEC, MLSMR starter and 10KST1 sets (AID 438;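 active = inhibition above 20% together with a positive visual image hit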;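 note: compound added about 3h40 before a 20 min TNFalpha stimulation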;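 for inhibition: signal is the nuclear over cytoplasmic p65 intensity ratio per well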); settings: HUVEC TNFa-induced p65 nuclear translocation; cell count: measured here: nuclei count (cytotoxicity indicator), at 2.08 µM; inhibition: at 2 µM, stronger effect = higher value, 0% TNFa-plus-vehicle, 100% no-TNFa wells
[2] = reduction of polyQ htt aggregates in cells – imaging, exon1htt(103Q)mCFP cells, high-content imaging, primary screen (AID 483;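 active = visual image review flags a hit and inhibition of aggregation exceeds 20%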;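 note: compound exposure lasted 3 days before fixation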;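 for nuclei count: percent of the per-plate median nuclei count of sample wells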); settings: exon1htt(103Q)mCFP cell line, aggregate imaging, at 2 µM; inhibition of aggregation: stronger effect = higher value; nuclei count: measured here: cell count, toxicity
[3] = endothelial E-selectin expression blockers – imaging, HUVEC, immunofluorescence, MLSMR starter and 10KST1 sets, primary screen (AID 487;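 active = visually confirmed hit in the image check and inhibition above 20%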;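 for inhibition: signal is fraction of cell area covered by stained E-selectin grains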;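 for nuclei count: 100% = median nuclei count of all wells on the same plate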); settings: HUVEC TNFalpha-induced E-selectin immunofluorescence imaging, at 2 µM; inhibition: stronger effect = higher value; nuclei count: measured here: cell number, toxicity
[4] = molecular target: Voltage-gated potassium channel subunit beta-2 (Rattus norvegicus) (UniProt P62483); experiment: inhibitors of rat Kvbeta2 reductase activity – biochemical, NADPH fluorescence, primary screen (AID 622;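 active = fluorescence slope higher than the sample average by over 3 SD, cut at about -0.22 in these data, passing the limit was not always enough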;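 note: slope of raw intensity against log time taken from 70 to 1610 s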); settings: recombinant KvBeta, 4-cyanobenzaldehyde reduction, at 10 µM, stronger effect = higher value
Voltage-gated potassium channel subunit beta-2 (Rattus norvegicus), sequence (P62483 whole entry, looked up): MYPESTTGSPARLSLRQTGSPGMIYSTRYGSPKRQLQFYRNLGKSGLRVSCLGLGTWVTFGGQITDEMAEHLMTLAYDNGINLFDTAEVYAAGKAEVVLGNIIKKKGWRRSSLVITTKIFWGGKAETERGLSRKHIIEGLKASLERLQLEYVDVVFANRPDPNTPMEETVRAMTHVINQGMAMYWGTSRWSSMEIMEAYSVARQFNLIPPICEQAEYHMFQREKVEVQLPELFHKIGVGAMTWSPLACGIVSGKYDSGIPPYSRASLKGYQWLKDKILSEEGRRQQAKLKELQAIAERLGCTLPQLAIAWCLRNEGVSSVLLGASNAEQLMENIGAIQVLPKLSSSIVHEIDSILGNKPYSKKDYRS

[5] = molecular target: Voltage-gated potassium channel subunit beta-2 (Rattus norvegicus) (UniProt P62483); experiment: enhancers of rat Kvbeta2 NADPH turnover – biochemical, NADPH fluorescence, primary screen (AID 623); settings: Recombinant KvBeta, NADPH fluorescence decrease slope, 10 min; at 10 µM; stronger effect = lower value;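 note: fluorescence intensity change per second fitted from 20 to 320 s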
[6] = molecular target: Muscarinic acetylcholine receptor M4 (Homo sapiens) (UniProt P08173); experiment: M4-linked GIRK flux change, two-sided – cell-based, HEK293 M4/GIRK, thallium flux, BTC-AM, M4 allosteric agonist project, primary screen (AID 625;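 active = fluorescence slope after compound addition differing from the mean of all tested samples at 99.7% confidence, mostly higher but some lower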;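 note: thallium influx through GIRK channels coupled to M4 in HEK293 cells with BTC-AM dye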); settings: at 10 µM, actives lie on both sides
Muscarinic acetylcholine receptor M4 (Homo sapiens), sequence (P08173 whole entry, looked up): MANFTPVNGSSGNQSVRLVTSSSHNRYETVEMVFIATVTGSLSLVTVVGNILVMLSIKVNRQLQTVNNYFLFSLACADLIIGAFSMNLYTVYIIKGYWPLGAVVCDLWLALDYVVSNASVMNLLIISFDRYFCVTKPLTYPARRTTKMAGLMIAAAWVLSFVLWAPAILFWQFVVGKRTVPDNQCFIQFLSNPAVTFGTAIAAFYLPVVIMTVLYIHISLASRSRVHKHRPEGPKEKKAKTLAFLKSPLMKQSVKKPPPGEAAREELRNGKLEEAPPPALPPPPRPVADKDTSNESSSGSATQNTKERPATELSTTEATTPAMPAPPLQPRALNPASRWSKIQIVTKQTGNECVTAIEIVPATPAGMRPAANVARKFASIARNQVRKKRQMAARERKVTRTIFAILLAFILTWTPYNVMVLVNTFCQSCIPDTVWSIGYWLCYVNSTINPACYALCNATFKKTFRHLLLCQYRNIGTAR
In short: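 System: HEK293 cells with M4 receptor and GIRK channels | Incubation: Cells overnight at 37 °C, BTC-AM loading 1 h, reads 2 min total | Technique: Kinetic BTC-AM fluorescence sampled at 1 Hz, 10 s pre-addition baseline | Measure: Post-addition slope, 15–24 s, of baseline-normalized fluorescence | Control set: Carbachol positive, DMSO negative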

[7] = blockers of RIG-like receptor reporter activation – cell-based, Sendai virus stimulus, luciferase, 10K MLSCN set, TLR/RLR signaling modifier project, primary screen (AID 602276;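 active = inhibition at or above 50% at 10 µM; inactive = inhibition below 50%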;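 note: firefly luciferase from ISG56 promoter only with Renilla not read in this screen; 0% = Sendai virus plus DMSO and 100% = medium plus DMSO without virus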); settings: HEK293 RL24 IRF3 luciferase reporter, at 10 µM, stronger effect = higher value
[8] = TLR3 IRF3 reporter activation blockers – cell-based, poly I:C stimulus, luciferase, 10K MLSCN set, primary screen (AID 602277;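 active = inhibition of the reporter signal at or above 50%; inactive = inhibition below 50%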); settings: HEK293-TLR3 RL24 IRF3 luciferase reporter, at 10 µM, stronger effect = higher value

Row | Structure (SMILES) | cell count [1] | inhibition [1] | inhibition of aggregation [2] | nuclei count [2] [%] | inhibition [3] | nuclei count [3] [%] | fluorescence slope [4] | NADPH fluorescence slope [5] | fluorescence slope [6] | inhibition [7] | inhibition [8]
1 | COc1ccc(CC(NC(C)=O)C(=O)NC2CCN(c3nc(C)cc(C)c3C#N)CC2)c(OC)c1 (stereo not drawn) | 750 | -7.4% (inactive) | -12.3% (inactive) | 121 | -32.4% (inactive) | 112 | -0.341 (inactive) | -1.7e-05 (inactive) | 0.00702 (inactive) | -9.6% (inactive) | -9.61% (inactive)
2 | O=c1oc2ccccc2n1CCc1ccccc1 | 470 | -4.6% (inactive) | 0% (inactive) | 88.3 | -76.9% (inactive) | 238 | -0.522 (inactive) | -0.000209 (inactive) | 0.00443 (inactive) | -4.32% (inactive) | -4.85% (inactive)
3 | CCOc1ccc(-c2noc(-c3ccncc3)n2)cc1OCC | 807 | 1.7% (inactive) | 33.6% (inactive) | 106 | -21.2% (inactive) | 117 | -0.533 (inactive) | 4e-05 (inactive) | 0.023 (active) | 4.12% (inactive) | -4.62% (inactive)
4 | COc1cccc(OC)c1C(=O)Nc1ccc(CN2CCCCC2)cc1 | 640 | -2.4% (inactive) | -16.7% (inactive) | 71.4 | -32.5% (inactive) | 98.8 | -0.425 (inactive) | -3.1e-06 (inactive) | 0.00659 (inactive) | 13.4% (inactive) | 23.2% (inactive)
5 | O=C(COC(=O)c1ccc(Br)o1)Nc1ccc(S(=O)(=O)N2CCCC2)cc1 | 619 | -3.6% (inactive) | -10.1% (inactive) | 117 | -150% (inactive) | 130 | -0.208 (inactive) | -2e-05 (inactive) | 0.00525 (inactive) | 12.4% (inactive) | 11.3% (inactive)
6 | O=C(Nc1ccccc1)c1cccnc1N1CCOCC1 | 590 | -11.1% (inactive) | -5.4% (inactive) | 110 | -36.4% (inactive) | 84.1 | -0.449 (inactive) | -0.000339 (inactive) | 0.00425 (inactive) | 4.9% (inactive) | 19.1% (inactive)
7 | CCOc1ccccc1NS(=O)(=O)c1c(C)noc1C | 389 | 5.5% (inactive) | 42.8% (inactive) | 97.1 | -3.1% (inactive) | 111 | -0.461 (inactive) | 4.7e-05 (inactive) | 0.00758 (inactive) | 0.4% (inactive) | 24.4% (inactive)
8 | COc1ccc(OCCCC(=O)Nc2ccc3c(c2)OCCO3)cc1 | 467 | 10.1% (inactive) | -6.5% (inactive) | 104 | -237% (inactive) | 140 | -0.299 (inactive) | -2.2e-05 (inactive) | 0.00647 (inactive) | -5.01% (inactive) | -17.3% (inactive)
9 | Cc1ncc(CO)c2c1OC(C)(C)OC2 | 373 | 2.5% (inactive) | -26.3% (inactive) | 106 | -39.2% (inactive) | 97.7 | -0.515 (inactive) | -0.0002 (inactive) | 0.00488 (inactive) | 8.62% (inactive) | 15.1% (inactive)
10 | Cc1cccc(NC(=O)CN(C)S(=O)(=O)c2ccccc2)n1 | 536 | -17.1% (inactive) | 2.2% (inactive) | 123 | -24.3% (inactive) | 116 | -0.44 (inactive) | -7.5e-05 (inactive) | 0.00526 (inactive) | 15% (inactive) | 15.7% (inactive)
11 | O=C(Nc1ccc(S(=O)(=O)NCCc2ccccc2)cc1)c1ccc(Br)o1 | 546 | -1.3% (inactive) | -22.6% (inactive) | 62.9 | -10.4% (inactive) | 88.5 | -0.499 (inactive) | -5.2e-06 (inactive) | 0.00439 (inactive) | -1.94% (inactive) | -11.8% (inactive)
12 | COCCNc1nc(SCC(=O)N2CCN(c3ccccc3)CC2)nc2ccccc12 | 462 | 4.1% (inactive) | -53.8% (inactive) | 70.8 | -188% (inactive) | 105 | -0.395 (inactive) | 4.2e-05 (inactive) | 0.0054 (inactive) | -2.13% (inactive) | 8.34% (inactive)
13 | CCOC(=O)c1ccccc1NC(=O)COC(=O)C1=COCCO1 | 595 | -3.1% (inactive) | 14% (inactive) | 61.5 | -92% (inactive) | 95.5 | -0.286 (inactive) | -3.3e-05 (inactive) | 0.00593 (inactive) | 15.1% (inactive) | 2.55% (inactive)
14 | CN(C)c1nc(Nc2ccc(Cl)cc2)nc(OCC#N)n1 | 387 | -23% (inactive) | -6.1% (inactive) | 78.6 | -109% (inactive) | 128 | -0.574 (inactive) | 1.7e-05 (inactive) | 0.00241 (inactive) | 24.2% (inactive) | 37.1% (inactive)
15 | Cc1ccc2cc(C#N)c(N3CCCC3)nc2c1C | 360 | 4.8% (inactive) | 10% (inactive) | 111 | -49.6% (inactive) | 110 | -0.195 (inactive) | -2.2e-05 (inactive) | 0.00646 (inactive) | 13.3% (inactive) | -29.1% (inactive)
16 | CC(=O)OCC(=O)c1ccc2ccn(C(C)=O)c2c1 | 544 | 1.6% (inactive) | -17.9% (inactive) | 102 | -19.1% (inactive) | 95.5 | -0.258 (inactive) | -1.1e-05 (inactive) | 0.00624 (inactive) | 4.56% (inactive) | -8.58% (inactive)
17 | Cc1cc(NC(=O)CCC(=O)N(CC2CCCO2)C(C(=O)NC2CCCC2)c2ccccc2C)no1 (stereo not drawn) | 341 | 0% (inactive) | 26.9% (inactive) | 63.6 | -106% (inactive) | 117 | -0.453 (inactive) | -5.7e-05 (inactive) | 0.00469 (inactive) | 20.9% (inactive) | 21.7% (inactive)
18 | CC(C(=O)Nc1ccccc1-c1ccccc1)N1CCN(C(=O)c2ccco2)CC1 (stereo not drawn) | 546 | -11.2% (inactive) | 14% (inactive) | 75 | -63.4% (inactive) | 97.9 | -0.395 (inactive) | 1.3e-05 (inactive) | 0.00807 (inactive) | 19.8% (inactive) | 33.6% (inactive)
19 | COc1ccccc1-n1c(SCC(N)=O)nnc1-c1ccccc1 | 737 | 19.3% (inactive) | -24.2% (inactive) | 106 | -0.4% (inactive) | 80.6 | -0.484 (inactive) | -3.5e-05 (inactive) | 0.00627 (inactive) | 13.3% (inactive) | 23.1% (inactive)
20 | c1ccc(-c2noc(C34CC5CC(CC(C5)C3)C4)n2)nc1 | 362 | 10.2% (inactive) | 17.1% (inactive) | 98.3 | -53.7% (inactive) | 102 | -0.554 (inactive) | -0.00016 (inactive) | 0.00439 (inactive) | -32.9% (inactive) | -64.6% (inactive)
21 | COc1oc(-c2ccccc2)nc1C(F)(F)F | 353 | 4.1% (inactive) | 0.7% (inactive) | 106 | -15.8% (inactive) | 116 | -0.473 (inactive) | -3.2e-05 (inactive) | 0.00537 (inactive) | 3.7% (inactive) | 12.2% (inactive)
22 | O=C(CSc1nnc2sc3ccccc3n12)c1ccco1 | 308 | 1.9% (inactive) | 23.4% (inactive) | 83.3 | 19.6% (inactive) | 91.6 | -0.293 (inactive) | -5e-05 (inactive) | 0.00582 (inactive) | -17.8% (inactive) | -83.7% (inactive)
23 | O=C(Nc1ccccc1)N1C(=O)C2(OCCO2)c2ccccc21 | 397 | 6.5% (inactive) | -15.7% (inactive) | 91.7 | -75.2% (inactive) | 105 | -0.542 (inactive) | -0.000137 (inactive) | 0.00486 (inactive) | 14.1% (inactive) | 7.78% (inactive)
24 | N#Cc1cnc2sc3ccccc3n2c1=N | 332 | -12.6% (inactive) | 5.1% (inactive) | 119 | -14.8% (inactive) | 106 | -0.554 (inactive) | 7.2e-06 (inactive) | 0.00378 (inactive) | -9.74% (inactive) | -37.6% (inactive)
25 | CC(C)N(C(=O)COC(=O)c1ccc(O)cc1)C(C)C | 467 | 1% (inactive) | 12.6% (inactive) | 112 | -8.7% (inactive) | 121 | -0.553 (inactive) | -3.1e-05 (inactive) | 0.00574 (inactive) | 17.3% (inactive) | 14.3% (inactive)
26 | CCOCCCNS(=O)(=O)c1ccc2c(c1)oc(=O)n2CC(=O)OCC | 454 | -6.6% (inactive) | 24.3% (inactive) | 119 | -7.8% (inactive) | 82.5 | -0.444 (inactive) | 3.2e-05 (inactive) | 0.00606 (inactive) | 12.8% (inactive) | 23.6% (inactive)
27 | O=C1CSC(c2cn(-c3ccccc3)nc2-c2ccccc2)N1Cc1ccco1 (stereo not drawn) | 480 | -6.3% (inactive) | 5.2% (inactive) | 108 | -89.3% (inactive) | 88.2 | -0.568 (inactive) | -2.8e-05 (inactive) | 0.00714 (inactive) | -1.04% (inactive) | 11.5% (inactive)
28 | Cc1nc(-c2ccc(NC(=O)c3cccs3)cc2)cs1 | 369 | -3.7% (inactive) | 20.1% (inactive) | 105 | -0.4% (inactive) | 109 | -0.427 (inactive) | -4.1e-05 (inactive) | 0.005 (inactive) | -23.5% (inactive) | -96.4% (inactive)
